# Measurements pooled from the literature.
# SIRT3: NAD-dependent protein deacetylase sirtuin-3, mitochondrial (SIRT3, Homo sapiens, UniProt Q9NTG7)
# PTGS1: Prostaglandin G/H synthase 1 (PTGS1, Ovis aries, UniProt P05979)
# TAF1L BD2: Transcription initiation factor TFIID subunit 1-like, BD2 (TAF1L, Homo sapiens, UniProt Q8IZX4)
# TAF1L BD1: Transcription initiation factor TFIID subunit 1-like, BD1 (TAF1L, Homo sapiens, UniProt Q8IZX4)
Structure (SMILES),target,assay,setting,endpoint,value
CCCCCC1CC(=O)c2cc(C)cc(C)c2O1 (stereo not drawn),SIRT3,"enzyme activity, inhibitor, fluorescence",200 µM,inhibition,2.4%
Cc1nn(CC(F)(F)F)cc1Nc1nccc(NCCCNC(=O)C2CCC2)n1,"Serine/threonine-protein kinase MARK1 (MARK1, Homo sapiens, UniProt Q9P0L2)","enzyme activity, inhibitor, radiometric",1 µM,remaining activity,108%
CCCCC#CCNC(=O)c1ccccc1SC(C)=O,PTGS1,"enzyme activity, inhibitor, mass spectrometry",,kinact,0.0367 s⁻¹
Cc1cnc(Nc2ccc(OCCN3CCCC3)cc2)nc1Nc1cccc(S(=O)(=O)NC(C)(C)C)c1,TAF1L BD2,"thermal stability, DSF",10 µM,ΔTm,0.91 °C
Cc1nn(CC(F)(F)F)cc1Nc1ncc(Br)c(NCCCNC(=O)C2CCC2)n1,"Mitogen-activated protein kinase kinase kinase 9 (MAP3K9, Homo sapiens, UniProt P80192)","enzyme activity, inhibitor, radiometric",1 µM,remaining activity,21%
C[S+]([O-])c1ccc(-c2nc(-c3ccncc3)c(-c3ccc(F)cc3)[nH]2)cc1 (stereo not drawn),"Bromodomain adjacent to zinc finger domain protein 2B, bromodomain (BAZ2B, Homo sapiens, UniProt Q9UIF8)","thermal stability, DSF",10 µM,ΔTm,0.21 °C
CN(C)C1CCN(CC#Cc2nn(C3CCCC3)c3nc(NCc4ccccc4)ncc23)C1 (stereo not drawn),"Ephrin type-A receptor 3 (EPHA3, Homo sapiens, UniProt P29320)","enzyme activity, inhibitor, FRET",0.1 µM,inhibition,-6%
CCCOc1ccc(OC)c(F)c1C(=O)c1ccc(C(=O)N[C@@H]2CNC[C@H]2NC(=O)c2ccc3[nH]ncc3c2)cc1,"Serine/threonine-protein kinase MRCK alpha (CDC42BPA, Homo sapiens, UniProt Q5VT25)","enzyme activity, inhibitor",10 µM,remaining activity,-3%
Cc1cc2c(cc1N1C(=O)c3cccc4c(Cl)ccc(c34)C1=O)n(C)c(=O)n2C,TAF1L BD1,"thermal stability, DSF",10 µM,ΔTm,-0.2 °C
NS(=O)(=O)c1ccc(Nc2nc(-c3ccc(F)cc3)c3ccccc3n2)cc1,TAF1L BD2,"binding, competition with immobilised ligand",1 µM,remaining binding,77%
CCCCCCNC(=O)c1ccccc1SC(C)=O,PTGS1,"enzyme activity, inhibitor",,kinact,0.00035 s⁻¹
CCCCCC1CC(=O)c2cccc(Br)c2O1 (stereo not drawn),SIRT3,"enzyme activity, inhibitor, fluorescence",200 µM,inhibition,6.7%
COc1cc(Cl)c(C(=O)N[C@@H](CN[C@H]2CC[C@@H](N)CC2)Cc2ccc(C#N)cc2)cc1-c1ccc(CN[C@H](C)c2ccc(C)cc2)o1,"Transcription initiation factor TFIID subunit 1-like (TAF1L, Homo sapiens, UniProt Q8IZX4)","enzyme activity, inhibitor",1 µM,remaining activity,96%
Oc1ccc(-c2nc(-c3ccncc3)c(-c3ccc(F)cc3)[nH]2)cc1,TAF1L BD1,"thermal stability, DSF",10 µM,ΔTm,0.17 °C
Oc1cccc(Nc2nc(-c3ccc(F)cc3F)cs2)c1,"D(1A) dopamine receptor (DRD1, Homo sapiens, UniProt P21728)",cell-free assay,10 µM,inhibition,21.2%
Nc1ncnc2occ(-c3ccc(NC(=O)Nc4cc(C(F)(F)F)ccc4F)cc3)c12,"Mitogen-activated protein kinase kinase kinase 6 (MAP3K6, Homo sapiens, UniProt O95382)","cell-free assay, inhibitor",20 µM,remaining signal,20%
CCCCCC1CC(=O)c2ccccc2O1 (stereo not drawn),SIRT3,"enzyme activity, inhibitor, fluorescence",200 µM,inhibition,0.8%
CCOCCOCCOCCNC(=S)NCCCC[C@H](NS(C)(=O)=O)C(=O)N[C@@H](C)C(=O)N[C@@H](CCCNC(=N)N)C(N)=O,SIRT3,"enzyme activity, inhibitor",100 µM,inhibition,16%
